Source: PubChem
proCasp7 act = activates human procaspase-7, counter-screen for procaspase-3 activators. recombinant procaspase-7, Ac-DEVD-pNA absorbance 405 nm; D23A/D198A/D206A triple mutant, cannot self-cleave; scale: DMSO 0, 5 µM enzyme 100. hit rate 0.093% among 330,000. AID 463210. activation, % at 8.5 µM;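 active means percent activation above the screen-wide mean plus 3 SD, cut at about 25% in these data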
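Assay system: Uncleavable procaspase-7 mutant enzyme | Input: 2 µM procaspase-7 mutant as dispensed | Timing: 1 h compound preincubation, 2 h substrate cleavage, 25 °C | Repeats: One well per compound | Control set: DMSO wells as 0%, DMSO with 5 µM added PC-7 as 100% | Technique: Epi-absorbance of released pNA at 405 nm, two timepoints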
procasp3 activ = activates human procaspase-3; AID 463141; hit rate 0.11% among 330,000; recombinant procaspase-3 D3A, Ac-DEVD-pNA absorbance 405 nm; activation, % at 8.5 µM; P42574;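 active means activation above the mean of all tested compounds plus 3 SD, cut at about 21% in these data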;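 further: 0% = DMSO alone and 100% = DMSO wells spiked with extra 5 µM PC-3 D3A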
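material = Procaspase-3 D3A mutant | probe or stimulus = Ac-DEVD-pNA | compound = single dose, 8.5 µM nominal compound, 0.8% DMSO | timing = 1 h preincubation, 2 h reaction | measured by = 405 nm absorbance of p-nitroaniline, reads at 0 and 120 min | benchmarks = DMSO-only low control, 5 µM PC-3 D3A high control | repeats = singlicate, each compound tested once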
CHT PAM = human CHT allosteric activation. AID 488977. hit rate 0.49% among 310,000. CHT-expressing cells, membrane potential dye, choline EC20; hits give high values; LV-AA mutant CHT in HEK293 cells. B-score at 10 µM;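 active means initial fluorescence not abnormally high and integrated response B-score, plate-corrected, over 3 SD above library mean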
Target sequence (Q9GZV3 whole entry, looked up): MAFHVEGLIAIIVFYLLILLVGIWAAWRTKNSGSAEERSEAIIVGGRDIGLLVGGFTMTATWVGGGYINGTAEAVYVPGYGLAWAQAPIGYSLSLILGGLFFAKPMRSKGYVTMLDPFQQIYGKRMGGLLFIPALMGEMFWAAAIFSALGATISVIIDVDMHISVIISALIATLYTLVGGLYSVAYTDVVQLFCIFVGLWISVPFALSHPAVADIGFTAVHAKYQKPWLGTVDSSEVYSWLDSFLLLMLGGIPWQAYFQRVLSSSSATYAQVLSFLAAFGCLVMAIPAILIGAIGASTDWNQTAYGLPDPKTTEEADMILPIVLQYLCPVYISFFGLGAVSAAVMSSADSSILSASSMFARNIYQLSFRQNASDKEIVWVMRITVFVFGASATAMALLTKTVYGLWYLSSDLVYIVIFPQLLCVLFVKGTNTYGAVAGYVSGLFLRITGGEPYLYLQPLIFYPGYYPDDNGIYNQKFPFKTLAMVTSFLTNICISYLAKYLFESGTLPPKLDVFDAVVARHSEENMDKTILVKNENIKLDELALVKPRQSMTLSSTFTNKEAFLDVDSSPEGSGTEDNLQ
CHT block = inhibitors of human choline transporter CHT; CHT-expressing cells, membrane potential dye, choline response; hits give low values; B-score at 10 µM; hit rate 0.86% among 310,000; AID 488975;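 active means B-score over 3 SD under the library average, and starting fluorescence ratio not unusually high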;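 further: choline stimulus applied at its EC90 after an EC20 pre-addition; B-score computed on integrated fluorescence ratio after choline addition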
proCasp7 act trip = counter-screen: procaspase-7 (human) activation in triplicate | activation, % at 8.5 µM | 210 tested, under 10 active | AID 488941 | shares compounds with procasp3 activ | recombinant procaspase-7, Ac-DEVD-pNA absorbance; asp23/198/206-to-Ala mutant, cannot self-cleave;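 active means mean activation above a set limit taken from an earlier procaspase-7 screen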;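 further: 0% = DMSO wells and 100% = DMSO plus 5 µM procaspase-7 enzyme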
proCasp3 confirm = confirmation of human procaspase-3 activators | AID 488954 | shares compounds with procasp3 activ | activation, % at 8.5 µM | hit rate 10% among 210 | recombinant PC-3 D3A, Ac-DEVD-pNA absorbance 405 nm; 100% is higher-enzyme control;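 active means mean activation above a set limit carried over from the earlier primary screen, cut at about 22% in these data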
* = called active by the depositor. Only some compounds are listed: those with a hit (about 1.3% of all), similar ones and a draw of the others.

COc1ccc(-n2c(CCc3ccccc3)nnc2SCC(=O)NCc2ccccc2)cc1 was read as proCasp7 act -4.2, procasp3 activ 59.2*, CHT PAM inactive, CHT block inactive, proCasp7 act trip -0.1 and proCasp3 confirm 3.8.
CCCCNC(=S)Nc1ccc2nc(N3CCN(CC)CC3)cc(C)c2c1 was read as proCasp7 act 4.5, procasp3 activ -2.4, CHT PAM inactive and CHT block inactive.
Screening O=C1C2C(c3ccccc3)=NN(c3ccccc3)C2C(=O)N1c1ccccc1 (stereo not given) returned proCasp7 act 24.9, procasp3 activ 22.6*, CHT PAM inactive, CHT block inactive, proCasp7 act trip 35.6* and proCasp3 confirm 47.2*.
Screening COc1ccc2nc(Nc3nc4cc5c(cc4s3)OCO5)sc2c1 returned proCasp7 act 6.8, procasp3 activ 68.9*, CHT PAM inactive, CHT block inactive, proCasp7 act trip -20.0 and proCasp3 confirm -14.1.
Screening O=C(CSc1nnnn1-c1ccccc1)Nc1ccc(Cl)cc1 returned proCasp7 act 13.0, procasp3 activ 27.2*, CHT PAM inactive, CHT block inactive, proCasp7 act trip 0.8 and proCasp3 confirm 4.0.
CCOc1ccccc1NC(=O)NC(C)c1ccc2c(c1)OCO2 (stereo not given) was read as proCasp7 act -9.5, procasp3 activ -2.6, CHT PAM inactive and CHT block inactive.
Cc1cc2nn(-c3cccc4ccccc34)nc2cc1N was read as proCasp7 act 5.0, procasp3 activ 21.6*, CHT PAM inactive, CHT block inactive, proCasp7 act trip 5.4 and proCasp3 confirm 24.5*.
For CC(C)Cc1nc2oc3c(NCC(C)O)ncnc3c2c2c1CCCC2 (stereo not given) the results were proCasp7 act -2.5, procasp3 activ 8.9, CHT PAM inactive and CHT block -7.58*.
For COc1ccc(-c2ccc(C#N)c(SCC(=O)OCc3ccccc3)n2)cc1OC the results were proCasp7 act 9.7, procasp3 activ 34.2*, CHT PAM inactive, CHT block inactive, proCasp7 act trip 3.9 and proCasp3 confirm 6.4.
For C=CCN(c1ccccc1)S(=O)(=O)c1cccc(C(=O)Oc2ccc3c(C)cc(=O)oc3c2)c1 the results were proCasp7 act 21.2, procasp3 activ 21.3*, CHT PAM inactive, CHT block inactive, proCasp7 act trip -7.0 and proCasp3 confirm -7.3.
Screening CCNC(=O)COC(=O)c1cc(C)n(-c2ccccc2)c1C returned proCasp7 act 3.2, procasp3 activ -2.6, CHT PAM inactive and CHT block inactive.
CC(=O)N1c2ccc(N=Cc3cc(Br)cc(Br)c3O)cc2CC1C (stereo not given) was read as proCasp7 act -3.7, procasp3 activ 9.1, CHT PAM inactive and CHT block -5.34*.
`COc1ccc(/C=C2/SC(=S)N(NS(=O)(=O)c3ccc(C)cc3)C2=O)cc1` gave proCasp7 act -9.6, procasp3 activ -10.9, CHT PAM inactive and CHT block -5.6*.
N=c1n(CCN2CCCCC2)c2ccccc2n1CC(O)COc1ccccc1 (stereo not given) was read as proCasp7 act 0.2, procasp3 activ 2.5, CHT PAM 7.17* and CHT block inactive.
Screening CCn1c(NCc2cccc(OC)c2OC)nc2ccccc21 returned proCasp7 act 17.5, procasp3 activ 22.1*, CHT PAM inactive, CHT block inactive, proCasp7 act trip 4.2 and proCasp3 confirm 1.7.
Screening CN(C)S(=O)(=O)c1ccc(C(=O)Nc2ccc(S(=O)(=O)NC3=NCCCCC3)cc2)cc1 returned proCasp7 act 6.0, procasp3 activ -5.1, CHT PAM inactive and CHT block inactive.
CCCCc1nnc(SCC(=O)NC2CCCCC2)n1C was read as proCasp7 act 15.4, procasp3 activ 1.2, CHT PAM inactive and CHT block inactive.
O=C(OCC(=O)N(Cc1ccccc1)Cc1ccccc1)c1ccccc1O was read as proCasp7 act 7.6 and procasp3 activ -1.2.
For Cc1ccc(-n2cccn2)c(CN2CCCC(C(=O)c3sccc3C)C2)c1 (stereo not given) the results were proCasp7 act 8.3, procasp3 activ -0.2, CHT PAM inactive and CHT block inactive.
For CC(NC(=O)CCNC(=O)c1ccc(Br)cc1)c1ccc(-n2ccnc2)cc1 (stereo not given) the results were proCasp7 act 10.8, procasp3 activ 2.0, CHT PAM inactive and CHT block inactive.
Cc1cccn2c(=O)c3cc(C(=O)NCCc4ccccc4)sc3nc12 was read as proCasp7 act 5.0, procasp3 activ 31.4*, CHT PAM inactive, CHT block inactive, proCasp7 act trip -18.6 and proCasp3 confirm -14.3.
`Cc1cc(N/N=C/c2ccc(N(C)C)cc2)c2ccccc2n1` gave proCasp7 act 23.8, procasp3 activ 28.1*, CHT PAM inactive, CHT block inactive, proCasp7 act trip -4.4 and proCasp3 confirm -5.5.
COc1ccc(/C=N/Nc2ccc(C(=O)O)cc2)c(OC)c1OC was read as proCasp7 act -2.9, procasp3 activ -4.1, CHT PAM inactive and CHT block inactive.
CCOC(=O)c1c(NC(=O)CSc2ncn[nH]2)sc(C(=O)N(C)C)c1C was read as proCasp7 act 3.9, procasp3 activ -5.0, CHT PAM inactive and CHT block inactive.
O=C(NNc1ccc([N+](=O)[O-])cc1)c1ccco1 was read as proCasp7 act 0.6, procasp3 activ 1.1, CHT PAM inactive and CHT block inactive.
`CCCCCCc1cc2cc(C(=O)OCC)c(=O)oc2cc1O` gave proCasp7 act 20.1, procasp3 activ 35.6*, CHT PAM inactive, CHT block inactive, proCasp7 act trip -20.7 and proCasp3 confirm -12.9.
For CCN(CC)S(=O)(=O)c1ccc2c(c1)c(=O)c(C(=O)N1CCOCC1)cn2C the results were proCasp7 act 7.0, procasp3 activ 45.9*, CHT PAM inactive, CHT block inactive, proCasp7 act trip 2.5 and proCasp3 confirm 1.1.
Screening O=[N+]([O-])c1cc(-c2nnc(Nc3ccccc3)c3ccccc23)ccc1N1CCOCC1 returned proCasp7 act 9.5, procasp3 activ 3.2, CHT PAM inactive and CHT block inactive.
CC(=O)Oc1ccc(-c2cc3c(OC(C)=O)cc(OC(C)=O)cc3oc2=O)cc1 was read as proCasp7 act 8.9, procasp3 activ 51.7*, CHT PAM inactive, CHT block inactive, proCasp7 act trip -20.5 and proCasp3 confirm -14.4.
Screening Cc1cccc(C2(c3cccc(C)c3)OC(=O)c3ccccc32)c1 returned proCasp7 act 2.8, procasp3 activ 3.3, CHT PAM inactive and CHT block inactive.
Screening CCn1c2ccc(C)cc2c2n[nH]c(=S)nc21 returned proCasp7 act 6.4, procasp3 activ -7.3, CHT PAM inactive and CHT block inactive.
